In ChEMBL document CHEMBL3351568, “2-Aminobenzoxazole ligands of the hepatitis C virus internal ribosome entry site” (Bioorg Med Chem Lett, 2014):

target: Internal ribosome entry site (IRES); assay: Binding affinity to HCV cyanine dye-labeled IRES subdomain 2a RNA by FRET assay in presence of tRNA; set-up: species or system Hepacivirus hominis
Outline: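 IRES subdomain IIa RNA target binding by FRET, following a previously described method. Compounds were titrated in triplicate experiments, and the data were averaged. EC50 came from fitting a single-site binding dose-response curve to the averaged data.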

Row | SMILES | EC50
1 | CN(C)CCCNc1ccc2nc(NCCCN(C)C)oc2c1 | 63 µM
2 | CN(C)CCCNc1nc2cc(N)ccc2o1 | 52 µM
3 | CN(C)CCN(C)Cc1cccc2nc(N)oc12 | 190 µM
4 | CN(C)CCNc1nc2ccc(N)cc2o1 | 500 µM
5 | CN(C)CCCNc1ccc2nc(N)oc2c1 | 25 µM
6 | Nc1nc2ccc(Nc3ccccc3)cc2o1 | 90 µM
7 | Nc1ccc2nc(NCCCN3CCCCC3)oc2c1 | 47 µM
8 | CN(CCC(=O)N(C)C)Cc1cccc2nc(N)oc12 | 600 µM
9 | Nc1ccc2nc(NCCCN3CCOCC3)oc2c1 | 43 µM
10 | Nc1ccc2nc(NCCN3CCCCC3)oc2c1 | 88 µM
11 | CN(C)CCCNc1nc2ccccc2o1 | 110 µM
12 | CN(C)CCCNc1nc2cccc(N)c2o1 | 31 µM
13 | CN(C)CCCNc1nc2ccc(N)cc2o1 | 120 µM
14 | Nc1nc2ccc(NCc3ccccc3)cc2o1 | 27 µM
